For five compounds, Activity, EC50 and LC50 results are on record in ChEMBL document CHEMBL1147382, “Cytotoxic constituents from Hyptis verticillata” (J Nat Prod, 1993).

Structures are written as SMILES. In brackets after ≈: the same amount, converted by molar mass. Activity calls are given as the source filed them. The calls are words filed in the database; no cut-off is given here.

The test system of data set [1] is Candida albicans. Put plainly: Antimicrobial activity against Candida albicans ATCC 10231 at 0.2 to 1 ug/ml. The data set is classed as functional, organism-based.
Data set [2] in a line: Antimitotic activity in rat ASK cells assessed as reversal of astrocyte formation at 0.0064 ug/mL. The data set is classed as functional. The procedure, abridged: (§1)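 Cultured rat glioma (ASK) cells were used, following Swanson et al. The antimitotic read-out was the dose giving 100% reversal of astrocyte conversion. Pure lignans were tested across a range of concentrations.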

The nature of data set [3]: Cytotoxicity against human KBV1 cells. The following applies: KB-V1, read-out: ED50 (the source's name). The format is functional.
For data set [4], the system named is P388. Briefly: Cytotoxicity in mouse P388 cells. To be noted: read-out: ED50 (the source's name). The data set is classed as functional.
Data set [5] has as its system Lu1. Put plainly: Cytotoxicity against human Lu1 cells. The format is functional. To be noted: read-out: ED50 (the source's name).
Data set [6] is described as follows: Toxicity in brine shrimp. The data set is classed as organism-based. To be noted: artemia, in vivo.
Data set [7] deals with ZR-75-1. Briefly: Cytotoxicity against human ZR-75-1 cells. The format is functional. To be noted: read-out: ED50 (the source's name).
The nature of data set [8]: Antimitotic activity in rat ASK cells assessed as reversal of astrocyte formation at 0.8 ug/mL. The format is functional. The procedure, abridged:
as §1

In data set [9] the test system is A-431. Briefly: Cytotoxicity against human A431 cells. To be noted: read-out: ED50 (the source's name). The data set is classed as functional.
In data set [10] the test system is KB. Put plainly: Cytotoxicity against human KB cells. The format is functional. The following applies: read-out: ED50 (the source's name).
Data set [11] in a line: Cytotoxicity against human BC1 cells. To be noted: read-out: ED50 (the source's name). The data set is classed as functional.
The subject of data set [12] is HT. Put plainly: Cytotoxicity against human HT cells. The data set is classed as functional. The following applies: read-out: ED50 (the source's name).
Data set [13] in a line: Antimitotic activity in rat ASK cells assessed as reversal of astrocyte formation at 0.032 ug/mL. The format is functional. The procedure, abridged:
as §1

Data set [14] in a line: Cytotoxicity against human U373 cells. The format is functional, U-373MG ATCC. To be noted: U373 MG, read-out: ED50 (the source's name).
Data set [15] deals with Col2. Briefly: Cytotoxicity against human Col2 cells. The format is functional. The following applies: read-out: ED50 (the source's name).
Data set [16] in a line: Antimitotic activity in rat ASK cells assessed as reversal of astrocyte formation at 4 ug/mL. The data set is classed as functional. The procedure, abridged: as §1
A short description of data set [17]: Antimitotic activity in rat ASK cells assessed as reversal of astrocyte formation at 0.16 ug/mL. The data set is classed as functional. The procedure, abridged: as §1
Data set [18] can be described thus: Antimitotic activity in rat ASK cells assessed as reversal of astrocyte formation at 100 ug/mL. The data set is classed as functional. The procedure, abridged:
as §1

For data set [19], the system named is LNCaP. Put plainly: Cytotoxicity against human LNCAP cells. The data set is classed as functional. To be noted: read-out: ED50 (the source's name).
Data set [20] in a line: Antimitotic activity in rat ASK cells assessed as reversal of astrocyte formation at 20 ug/mL. The format is functional. The procedure, abridged:
as §1

A short description of data set [21]: Antimitotic activity in rat ASK cells assessed as reversal of astrocyte formation at 0.00128 ug/mL. The format is functional. The procedure, abridged:
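Cultured rat glioma (ASK) cells, run essentially by a previously published astrocyte-formation procedure. Antimitotic potential is scored as the dose needed to give 100% reversal of astrocyte conversion.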

Take `COc1cc([C@@H]2c3cc4c(cc3C[C@H]3COC(=O)[C@@H]32)OCO4)cc(OC)c1O` [4'-DEMETHYLDEOXYPODOPHYLLOTOXIN]: the result in data set [1] was Active. The Activity in [2] is reported as 0%; in [8] it was 100%; in [13], 100%; in [16] it was 100%; in data set [17], 100%; in data set [18] it was 100%. Besides, the Activity in data set [20] came out at 100%. For the same compound, the EC50 in [3] is 0.02 µg/mL (≈ 0.052 µM); in data set [4], 0.005 µg/mL (≈ 0.013 µM); in data set [5], 0.03 µg/mL (≈ 0.078 µM); in data set [7] it was 2.1 µg/mL (≈ 5.46 µM); in data set [9], 0.08 µg/mL (≈ 0.208 µM); in data set [10] it was 0.01 µg/mL (≈ 0.026 µM). For the same compound, the EC50 is 0.01 µg/mL (≈ 0.026 µM) in data set [11]; 0.01 µg/mL (≈ 0.026 µM) in data set [12]; 0.1 µg/mL (≈ 0.26 µM) in data set [14]; 0.03 µg/mL (≈ 0.078 µM) in data set [15]; 0.02 µg/mL (≈ 0.052 µM) in data set [19]. This compound also returned an LC50 in [6] of 0.2 µg/mL (≈ 0.52 µM).
In the case of `COc1cc(C[C@H]2C(=O)OC[C@@H]2Cc2ccc3c(c2)OCO3)cc(OC)c1OC`, the result in [1] was Active. Besides, the Activity in data set [2] turned out to be 0%; in [8], 100%; in data set [13] it was 0%; in data set [16] it was 100%; in data set [17] it was 100%; in [18], 100%. In addition, the Activity in data set [20] worked out at 100%. Besides, the EC50 in data set [3] is 0.06 µg/mL (≈ 0.15 µM); in data set [4], 0.4 µg/mL (≈ 0.999 µM); in [5], 0.1 µg/mL (≈ 0.25 µM); in data set [7], 0.5 µg/mL (≈ 1.25 µM); in data set [9] it was > 20 µg/mL; in [10], 0.08 µg/mL (≈ 0.2 µM). Besides, the EC50 in data set [11] worked out at 0.05 µg/mL (≈ 0.125 µM); in data set [12] it was 0.07 µg/mL (≈ 0.175 µM); in data set [14], 0.3 µg/mL (≈ 0.749 µM); in data set [15], 0.08 µg/mL (≈ 0.2 µM); in [19], 0.16 µg/mL (≈ 0.4 µM). In data set [6], the LC50 turned out to be 2.8 µg/mL (≈ 6.99 µM).
Turning to `CC[C@]1(O)C[C@H]2CN(CCc3c([nH]c4ccccc34)[C@@](C(=O)OC)(c3cc4c(cc3OC)N(C=O)[C@H]3[C@@](O)(C(=O)OC)[C@H](OC(C)=O)[C@]5(CC)C=CCN6CC[C@]43[C@@H]65)C2)C1` [VINCRISTINE], the Activity is on record as 0% in data set [2]; 100% in data set [8]; 0% in data set [21]; 0% in data set [13]; 100% in [16]; 100% in data set [17]. The Activity in data set [18] and in [20] was 100% in each case.
On to `COc1cc2cc(c1Cl)N(C)C(=O)C[C@H](OC(=O)[C@H](C)N(C)C(C)=O)[C@]1(C)O[C@H]1[C@H](C)[C@@H]1C[C@@](O)(NC(=O)O1)[C@H](OC)/C=C/C=C(\C)C2` [MAYTANSINE], for which the Activity in data set [2] is 100%; in data set [8], 100%; in data set [21] it was 0%; in data set [13], 100%; in [16] it was 100%; in data set [17], 100%. The Activity in data set [18] and in data set [20] was 100% each time.
As to `CC[C@]1(O)C[C@@H]2CN(CCc3c([nH]c4ccccc34)[C@@](C(=O)OC)(c3cc4c(cc3OC)N(C)[C@H]3[C@@](O)(C(=O)OC)[C@H](OC(C)=O)[C@]5(CC)C=CCN6CC[C@]43[C@@H]65)C2)C1` [VINBLASTINE], the Activity in data set [2] came out at 0%; in [8], 100%; in data set [21], 0%; in [13], 100%; in data set [16], 100%; in [17], 100%. Further, the Activity in data set [18] and in data set [20] was 100% in each case.

As a reminder, the LC50 is the concentration lethal to half of the exposed cells or organisms. Read a high LC50 as lower toxicity.
